Assay: Toxicity liver stage against HepG2, at 10uM
Type: cell-based
Parameters: test concentration 10 uM, cell line HepG2-A16-CD81EGFP
Conditions: human, HepG2-A16-CD81EGFP cells; read-out: INHIBITION
Method in brief: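 Uninfected HepG2-A16-CD81EGFP cells, 3 × 10^3 per well, 1536-well, plated on prespotted compound at 10 μM final, parasite-free screening media added to match infected plates; puromycin 10 μM positive, DMSO 0.5% negative; run in parallel with 48 h PbLuc assay at 37 °C, 5% CO2; viability by CellTiter-Glo luminescence, normalized to controls.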

CC(C(=O)NCCOc1ccc2c(c1)CCC2)n1cncn1 (stereo not given)
cytotoxicity at 10 µM: -1.58%

c1ccc(C2CN(C3CC3)CC3(CCN(Cc4ncc[nH]4)CC3)C2)cc1 (stereo not given)
cytotoxicity at 10 µM: 7.31%

CCCC(=O)Nc1cc(C(=O)NC(C)Cc2ccncc2)ccc1C (stereo not given)
cytotoxicity at 10 µM: 2.52%

CCc1ccc(CN2CCN(Cc3ncc[nH]3)[C@H]3CS(=O)(=O)C[C@H]32)nc1
cytotoxicity at 10 µM: -0.235%

CN1CCN(C(=O)c2cc[nH]c(=O)c2)Cc2ccccc21
cytotoxicity at 10 µM: -18.1%

Cc1cccc(Nc2nccnc2C2CCCN2CC(N)=O)n1 (stereo not given)
cytotoxicity at 10 µM: -4.16%

Cc1cc(C(=O)N2CCC(c3nccn3Cc3ccccn3)CC2)no1
cytotoxicity at 10 µM: -1.85%

COCCCN1Cc2cccc(NC(=O)c3cc(F)cc(F)c3)c2C1
cytotoxicity at 10 µM: 2.28%

CCc1nc(C(=O)N2CCN(C)CC2C)nn1-c1ccccc1Cl (stereo not given)
cytotoxicity at 10 µM: -2.38%

Cc1c(C(=O)O)nnn1-c1cccc2cccnc12
cytotoxicity at 10 µM: 5.31%

Cc1nn(C)c(C)c1C1CCCN1Cc1nc(-c2ccco2)no1 (stereo not given)
cytotoxicity at 10 µM: -3.17%

COc1ccc(CN2C[C@@H]3CCCO[C@@H]3[C@H](NC(=O)CC3CC3)C2)cc1
cytotoxicity at 10 µM: 25.3%

CO[C@@H]1CC[C@H]2[C@H]1OCCN2CC1CC1
cytotoxicity at 10 µM: 11.4%

O=C(c1ccco1)N1Cc2cnn(CC3CC3)c2C(COCC2CC2)C1 (stereo not given)
cytotoxicity at 10 µM: 4.04%

COc1ccccc1OC1CCN(c2nccc(N)n2)CC1
cytotoxicity at 10 µM: 9.28%

Cc1cc(C2CCCN(CCCS(N)(=O)=O)C2)n[nH]1 (stereo not given)
cytotoxicity at 10 µM: -20.1%

COc1ccc(C(=O)N2CCCC(n3nc(C)nc3C)C2)c(OC)c1 (stereo not given)
cytotoxicity at 10 µM: -18.2%

O=C(O)C1CC2(CCN(c3nccc4ccccc34)CC2)CN1 (stereo not given)
cytotoxicity at 10 µM: -2.65%

O=C(NC1CC1)c1ccn(COc2c(Cl)cccc2Cl)n1
cytotoxicity at 10 µM: 7.36%

O=C(c1ccco1)N1C[C@H]2CCCN(Cc3ccncc3)[C@H]2C1
cytotoxicity at 10 µM: 0.361%

COC(=O)CC(NC(=O)c1ccccc1OC)c1cccs1 (stereo not given)
cytotoxicity at 10 µM: 0.35%

Cc1ccc(-c2nn(-c3cccc(F)c3)cc2CN(CCO)CCO)o1
cytotoxicity at 10 µM: 8.43%

CN(Cc1ccccc1)c1ccc(C(F)(F)F)cn1
cytotoxicity at 10 µM: 10.2%

CCCc1n[nH]c(C2CN(Cc3nnc(C4CC4)n3C)CCO2)n1 (stereo not given)
cytotoxicity at 10 µM: -2.36%

O=C(CNC1CCc2ncnn2C1)N(Cc1cccs1)C1CC1 (stereo not given)
cytotoxicity at 10 µM: -3.09%

Cc1nccnc1N1C[C@H](NC(=O)CNS(C)(=O)=O)[C@@H](C2CC2)C1
cytotoxicity at 10 µM: -10.3%

Cc1cc(CN[C@H](C(N)=O)[C@@H](C)O)c(C)s1
cytotoxicity at 10 µM: 9.5%

CC(C)C(=O)NC1CCCN(C(=O)c2cc(Cl)ccc2O)C1 (stereo not given)
cytotoxicity at 10 µM: -11.4%

CC(C)c1nnc(NC(=O)CN2C(=O)c3ccccc3NC2C(C)C)s1 (stereo not given)
cytotoxicity at 10 µM: -10.2%

CN(C)S(=O)(=O)CCCN1CCc2c(ncn2C2CC2)C1
cytotoxicity at 10 µM: -10.5%

Cc1cccc(-n2cnc(Cl)c2C(=O)O)c1
cytotoxicity at 10 µM: -1.26%

O=C(NCC(=O)N1CCCC1)c1nc(Cc2c(Cl)cccc2Cl)no1
cytotoxicity at 10 µM: 2.63%

O=C(c1ccc2[nH]ccc2c1)N1CCn2cnc(COCC3CC3)c2C1
cytotoxicity at 10 µM: 5.22%

CN1CCCN(S(=O)(=O)c2cccc(C(=O)N3CCCCCC3)c2)CC1
cytotoxicity at 10 µM: -5.9%

CN(Cc1ccc(F)cc1)CC1(O)CCN(C(=O)c2ccncc2)C1 (stereo not given)
cytotoxicity at 10 µM: -2.25%

COCCNC(=O)NC(=O)CNc1c(F)cccc1N1CCCC1
cytotoxicity at 10 µM: -2.05%

CCc1nc(C2CCCN(C(=O)c3ccc(F)cc3)C2)no1 (stereo not given)
cytotoxicity at 10 µM: -40.5%

Cc1ccc(CN2CC[C@H]3C[C@H](C(=O)N(C)C)O[C@H]3C2)cc1
cytotoxicity at 10 µM: 1.94%

Cc1ccc(F)c(S(=O)(=O)NCc2cccc(C(=O)N3CCCC3)c2)c1
cytotoxicity at 10 µM: -11.1%

N#CCCN(CC1CC1)Cn1cc(Cl)cn1
cytotoxicity at 10 µM: 4.03%

NC(=O)CSc1ccccc1NC(=O)C1CCCC1
cytotoxicity at 10 µM: -135%

CCN(CC)Cc1nc2c(o1)CN(S(=O)(=O)c1cccs1)C2
cytotoxicity at 10 µM: -117%

CN(CC(=O)Nc1cc(C(F)(F)F)c[nH]c1=O)Cc1ccccc1
cytotoxicity at 10 µM: 12%

O=C(NCCC1=CCCCC1)Nc1cc(C(F)(F)F)c[nH]c1=O
cytotoxicity at 10 µM: -8.39%

CCS(=O)(=O)N1Cc2ccccc2CC1C(=O)OCc1c(C)noc1C (stereo not given)
cytotoxicity at 10 µM: -9.26%

Cc1nc(C2CCN(C(=O)CO)CC2)cc(N2CCOCC2)n1
cytotoxicity at 10 µM: -12.2%

O=C1CC2(CCN(C(=O)C3CCCCC3)C2)Nc2ccccc2N1 (stereo not given)
cytotoxicity at 10 µM: 9.13%

CS(=O)(=O)NCC1CCCN(c2ccc(C#N)cn2)C1 (stereo not given)
cytotoxicity at 10 µM: -11.1%

O=S(=O)(NCC1COc2ccccc2C1)N1CCCCCC1 (stereo not given)
cytotoxicity at 10 µM: -0.138%

CCn1ncc(CN2CCC(O)(Cn3ccc4ncccc43)CC2)c1C
cytotoxicity at 10 µM: -0.692%

CC(C)(C)S(=O)(=O)c1ccc(N2CCC(n3cccn3)CC2)cn1
cytotoxicity at 10 µM: 22.3%

COc1cccc(N2CCN(C(=O)COc3c(C)occc3=O)CC2)c1
cytotoxicity at 10 µM: -1.29%

CC(C)c1cc(C2CCCN2Cc2nc(-c3ccco3)no2)no1 (stereo not given)
cytotoxicity at 10 µM: -3.45%

Cc1cc(N2CCN(Cc3cn(C)nc3C)CC2)cc(C2CCCN2)n1 (stereo not given)
cytotoxicity at 10 µM: 0.525%

Cc1nc(CNC(=O)Cn2nc(-c3ccc(F)cc3)oc2=O)cs1
cytotoxicity at 10 µM: 1.12%

CCC(Nc1ncnc2sc(C(=O)O)c(C)c12)c1ccnn1C (stereo not given)
cytotoxicity at 10 µM: 0.512%

Cc1ccc(Cl)cc1NC(=O)Nc1c[nH]c(=O)[nH]c1=O
cytotoxicity at 10 µM: -7.58%

Cn1ccnc1CN1C(=O)CO[C@H]2CN(CCCc3ccccc3)C[C@H]21
cytotoxicity at 10 µM: 4.22%

CC(O)C1CCN(Cc2nccn2CC(F)(F)F)CC1 (stereo not given)
cytotoxicity at 10 µM: 4.29%

CC(=O)N1CCC(Cc2cnc(-c3c(C)nn(C)c3C)cn2)C1 (stereo not given)
cytotoxicity at 10 µM: -7.31%

Cc1nc[nH]c1-c1nc2cc(S(=O)(=O)N3CCCC3)ccc2n1C
cytotoxicity at 10 µM: -14.2%

CCn1ccnc1CN1CCN(c2ccc3nnc(C)n3n2)CC1
cytotoxicity at 10 µM: 3.35%

Cc1ccc(CN2CCC[C@]3(C(=O)O)CN(C)C[C@@H]3C2)s1
cytotoxicity at 10 µM: -106%

CC(C(=O)N1CCC(c2[nH]ncc2-c2ccccc2)CC1)n1cncn1 (stereo not given)
cytotoxicity at 10 µM: -0.815%

Cc1noc(C)c1C(=O)N1C[C@@H]2CC[C@H]1CN(c1cnccn1)C2
cytotoxicity at 10 µM: 8.32%

CN(CC(=O)N1CCCC1)C(=O)c1cccn1CCc1ccccc1
cytotoxicity at 10 µM: 6.99%

CCc1cc(CNC(=O)C2CCCN(C(=O)NCC(C)C)C2)[nH]n1 (stereo not given)
cytotoxicity at 10 µM: 7.23%

CCOCC1CN(C(=O)c2cccs2)Cc2nn(C)cc21 (stereo not given)
cytotoxicity at 10 µM: -1.63%

Cn1ccc(-c2cc(C(=O)N3CCC(C(N)=O)CC3)c3ccccn23)n1
cytotoxicity at 10 µM: -105%

O=C(Nc1cccnc1N1CCSCC1)c1ccc2c(c1)CCC2
cytotoxicity at 10 µM: -2.03%

COCCNC(=O)NC1CCN(c2cnn(C)c2)C1 (stereo not given)
cytotoxicity at 10 µM: 6%

NC(=O)C1=NN2C(=NS(=O)(=O)c3ccccc32)N1
cytotoxicity at 10 µM: 7.58%

CC(OCC(F)(F)F)C(=O)N1CCN(S(C)(=O)=O)CC1 (stereo not given)
cytotoxicity at 10 µM: -1.33%

COc1ccc(-c2noc(CN3CC(n4cc(C)cn4)C3)n2)cc1
cytotoxicity at 10 µM: -5.97%

N#Cc1c(SCCN2CCOCC2)sc2c(O)cc(O)nc12
cytotoxicity at 10 µM: -7.5%

CC(C)CCN1C[C@@H]2C[C@H](C(=O)NCc3ccccc3)[C@H](C1)O2
cytotoxicity at 10 µM: -2%

CCOCc1cncc2c1CCN(S(=O)(=O)c1ccc(C)cc1)C2
cytotoxicity at 10 µM: 11.2%

COc1ccc(C(=O)N2CCCC3(CCCC(=O)N3C)C2)cc1 (stereo not given)
cytotoxicity at 10 µM: -10.1%

O=C(c1ccnnc1)N1CCCn2nnc(COCC3CC3)c2C1
cytotoxicity at 10 µM: 7.95%

Cc1ncsc1C(=O)NCc1cc2n(n1)CCN(C(=O)N(C)C)C2
cytotoxicity at 10 µM: -5.62%

— ChEMBL document CHEMBL4513216, “Probing the Open Global Health Chemical Diversity Library for Multistage-Active Starting Points for Next-Generation Antimalarials” (ACS Infect Dis, 2020)
